Laboratory results published in article PMC5598103 (Toxicology Reports, 2014).

Key:
[1] = target: T1, tissue non-specific alkaline phosphatase (TNAP) (Homo sapiens, UniProt P05186); experiment: Alkaline phosphatase inhibition, spectrophotometric p-NPP assay; assay type: biochemical; settings: for Ki: read-out: Ki ± SEM TNAP, pH 9.5, p-NPP substrate, SEM of 3 experiments
T1 sequence (P05186 18-524): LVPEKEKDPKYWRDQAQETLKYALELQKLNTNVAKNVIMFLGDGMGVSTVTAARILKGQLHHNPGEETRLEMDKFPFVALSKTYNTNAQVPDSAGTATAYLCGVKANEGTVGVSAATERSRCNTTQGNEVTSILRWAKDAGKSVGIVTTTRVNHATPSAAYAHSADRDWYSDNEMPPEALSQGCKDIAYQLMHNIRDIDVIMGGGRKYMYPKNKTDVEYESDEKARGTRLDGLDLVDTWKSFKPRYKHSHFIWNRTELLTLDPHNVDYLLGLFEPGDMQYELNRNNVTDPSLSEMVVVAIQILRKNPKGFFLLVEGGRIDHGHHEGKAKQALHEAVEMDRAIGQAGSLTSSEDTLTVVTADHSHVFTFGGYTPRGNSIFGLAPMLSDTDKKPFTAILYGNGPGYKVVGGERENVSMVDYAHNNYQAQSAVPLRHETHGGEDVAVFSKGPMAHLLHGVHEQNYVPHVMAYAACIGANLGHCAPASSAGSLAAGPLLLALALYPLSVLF
Summary of the method: (§1)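 Commercial enzyme (calf-intestinal CIAP; TNAP) diluted in pH 9.5 buffer of 50 mM Tris–HCl, 5 mM MgCl2, 0.1 mM ZnCl2 and 50% glycerol. Test compound was preincubated with enzyme in glycerol-free buffer at 37 °C for 10 min. 0.5 mM p-NPP solution was added, incubated 30 min, and p-nitrophenolate read at 405 nm. Screen at 0.1 mM used levamisole (TNAP) or L-phenylalanine (CIAP) as standards. Ki came from 3-fold serial dilutions, run in triplicate.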

vero cells = experiment: Cytotoxicity by sulforhodamine B; assay type: cell-based; settings: for Percent inhibition ± SEM at 10 μM on vero cells: up to 48 h
Summary of the method: (§2)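 HeLa or vero cells were grown in RPMI-1640 with 2 mM L-glutamine, penicillin/streptomycin and 10% FBS at 37 °C, 5% CO2. Cells were seeded at 10^4 per well for 24 h, then exposed to 10, 1 or 0.1 μM test compound for up to 48 h, with vincristine and medium controls. Cells were fixed with cold TCA for 1 h and stained 30 min with 0.4% SRB in 1% acetic acid. Dye was solubilised in 10 mM Tris base and read at 490 nm minus 630 nm. Three experiments were run, each in triplicate.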

HeLa cells = experiment: Cytotoxicity by sulforhodamine B; assay type: cell-based, human; settings: for Percent inhibition ± SEM at 0.1 μM on Hela cells / Percent inhibition ± SEM at 1 μM on Hela cells / Percent inhibition ± SEM at 10 μM on Hela cells: up to 48 h
Summary of the method: as §2

[2] = target: calf intestine alkaline phosphatase (CIAP); experiment: Alkaline phosphatase inhibition, spectrophotometric p-NPP assay; assay type: biochemical; settings: read-out: Ki ± SEM CIAP; pH 9.5, p-NPP substrate, SEM of 3 experiments
Summary of the method: as §1

c1ccc([C@H]2CN3CCSC3=N2)cc1 [Levamisole, reference compound]
inhibition at 100 µM ([1]; read-out: Percent inhibition of TNAP): 71%

CC[C@]1(O)C[C@H]2CN(CCc3c([nH]c4ccccc34)[C@@](C(=O)OC)(c3cc4c(cc3OC)N(C=O)[C@H]3[C@@](O)(C(=O)OC)[C@H](OC(C)=O)[C@]5(CC)C=CCN6CC[C@]43[C@@H]65)C2)C1 [VCN, vincristine, reference compound]
inhibition at 10 µM (vero cells; Chlorocebus sabaeus, Vero, 48 h, read-out: Percent inhibition ± SEM at 10 μM on vero cells): 10 ± 4% | inhibition at 10 µM (HeLa cells; Homo sapiens, HeLa, 48 h, read-out: Percent inhibition ± SEM at 10 μM on Hela cells): 72 ± 7%

(NH4)14[NaP5W30O110]·31H2O
Ki [1]: 1110 ± 36 nM | Percent inhibition ± SEM at 10 μM on vero cells (vero cells): 15 ± 6% | Percent inhibition ± SEM at 0.1 μM on Hela cells (HeLa cells): 54 ± 6% | Percent inhibition ± SEM at 1 μM on Hela cells (HeLa cells): 62 ± 13% | Percent inhibition ± SEM at 10 μM on Hela cells (HeLa cells): 74 ± 10% | Ki [2]: 921 ± 6 nM

Na6[TeW6O24]·22H2O
Ki [1]: 45.4 ± 11.3 nM | Percent inhibition ± SEM at 10 μM on vero cells (vero cells): 16 ± 8% | Percent inhibition ± SEM at 0.1 μM on Hela cells (HeLa cells): 53 ± 12% | Percent inhibition ± SEM at 1 μM on Hela cells (HeLa cells): 62 ± 10% | Percent inhibition ± SEM at 10 μM on Hela cells (HeLa cells): 69 ± 10% | Ki [2]: 520 ± 13 nM

Na6[V10O28]·18H2O
Ki [1]: 169 ± 21 nM | Percent inhibition ± SEM at 10 μM on vero cells (vero cells): 16 ± 3% | Percent inhibition ± SEM at 0.1 μM on Hela cells (HeLa cells): 49 ± 11% | Percent inhibition ± SEM at 1 μM on Hela cells (HeLa cells): 57 ± 13% | Percent inhibition ± SEM at 10 μM on Hela cells (HeLa cells): 66 ± 15% | Ki [2]: 79.1 ± 2.3 nM
